Results on 15 compounds are retold here after ChEMBL document CHEMBL1137740, “Design, cytotoxic and fluorescent properties of novel N-phosphorylalkyl substituted E,E-3,5-bis(arylidene)piperid-4-ones” (Eur J Med Chem, 2009).

The nature of assay [1]: Cytotoxicity against human Caov3 cells after 72 hrs by MTT assay. Format: functional, cell-based. To be noted: Caov-3, 72 h. The procedure, abridged:
(§1)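 Cells grown in RPMI-1640 with 10% FBS, 2 mM L-glutamine and gentamicin. Seeded at 1×10^4 cells/well and allowed to attach overnight at 37 °C, 5% CO2. Compounds dissolved in DMSO and diluted into FBS-free medium, tested at 5×10^-5, 10^-5, 10^-6 and 10^-7 M. After 72 h, MTT added for 3 h at 37 °C. Formazan dissolved in DMSO and OD read at 590 nm. Viability expressed versus untreated controls, triplicates. IC50 determined graphically; melphalan as positive control.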
(Tetrazolium dyes change colour on reduction, which living cells bring about.)

Assay [2] has as its system SK-OV-3. The experiment in a line: Cytotoxicity against human Scov3 cells after 72 hrs by MTT assay. The assay is classed as functional, cell-based. To be noted: SK-OV-3, 72 h. The procedure, abridged: as §1
For assay [3], the system named is A549. The experiment in a line: Cytotoxicity against human A549 cells after 72 hrs by MTT assay. The assay is classed as functional, cell-based. To be noted: A549, 72 h. The procedure, abridged:
as §1

Assay [4] deals with PC-3. Description: Cytotoxicity against human PC3 cells after 72 hrs by MTT assay. Format: functional, cell-based. To be noted: PC-3, 72 h. The procedure, abridged:
as §1

Assay [5] is described as follows: Cytotoxicity against human Caov3 cells at 50 uM after 72 hrs by MTT assay. The assay is classed as functional. To be noted: Caov-3, 72 h.
Assay [6] relates to SK-OV-3. The experiment in a line: Cytotoxicity against human Scov3 cells at 50 uM after 72 hrs by MTT assay. Particulars: SK-OV-3, 72 h. Format: functional.
Assay [7] concerns PC-3. Description: Cytotoxicity against human PC3 cells at 50 uM after 72 hrs by MTT assay. The assay is classed as functional. To be noted: PC-3, 72 h.
Assay [8] relates to A549. The experiment in a line: Cytotoxicity against human A549 cells at 50 uM after 72 hrs by MTT assay. To be noted: A549, 72 h. The assay is classed as functional.

One may read the IC50 as the concentration that gives 50% inhibition. Low values mean higher potency, high ones lower potency. As to `O=C1/C(=C/c2ccc([N+](=O)[O-])cc2)CNC/C1=C\c1ccc([N+](=O)[O-])cc1`, the IC50 in assay [1] is 1.03 µM; with SK-OV-3 [2], 2.5 µM; with A549 [3] it was 0.4 µM; in the assay with PC-3 [4], 1.54 µM.

One may read the inhibition as the drop in the measured response relative to a control, in per cent. Low readings indicate a weak effect, high ones a strong effect. On to `O=C1/C(=C/c2ccc(F)cc2)CNC/C1=C\c1ccc(F)cc1`, for which the IC50 is 6.5 µM with SK-OV-3 [2], 0.8 µM in the assay with A549 [3] and 6 µM in the assay with PC-3 [4]. In assay [5], this compound yielded an inhibition at 50 µM of under 50%.

As to `CN(C)c1ccc(/C=C2\CNC/C(=C\c3ccc(N(C)C)cc3)C2=O)cc1`, the IC50 with SK-OV-3 [2] was found to be 14 µM; in the assay on A549 [3], 1.4 µM; with PC-3 [4], 15 µM. In assay [5], this compound showed an inhibition at 50 µM of under 50%.

Consider `CCOP(=O)(CCCN1C/C(=C\c2ccc(N(C)C)cc2)C(=O)/C(=C/c2ccc(N(C)C)cc2)C1)OCC`, for which the inhibition at 50 µM (in assay [5]; with SK-OV-3 [6]; in the assay with PC-3 [7]; with A549 [8]) was under 50% in each case.

Turning to `CCOP(=O)(CCCCN1C/C(=C\c2ccc(N(C)C)cc2)C(=O)/C(=C/c2ccc(N(C)C)cc2)C1)OCC`, the inhibition at 50 µM (in assay [5]; in the assay on SK-OV-3 [6]; with PC-3 [7]; in the assay on A549 [8]) was under 50% throughout.

`CCOP(=O)(CCN1C/C(=C\c2ccc(N(C)C)cc2)C(=O)/C(=C/c2ccc(N(C)C)cc2)C1)OCC`: the inhibition at 50 µM (in assay [5]; in the assay on SK-OV-3 [6]; in the assay with PC-3 [7]; in the assay with A549 [8]) was under 50% in each case.

For `CCOP(=O)(CCN1C/C(=C\c2ccc([N+](=O)[O-])cc2)C(=O)/C(=C/c2ccc([N+](=O)[O-])cc2)C1)OCC`, the IC50 in assay [1] worked out at 5.05 µM; in the assay with SK-OV-3 [2], 2.01 µM; in the assay with A549 [3] it was 1 µM; in the assay with PC-3 [4], 1.32 µM.

For `CCOP(=O)(CCCN1C/C(=C\c2ccc([N+](=O)[O-])cc2)C(=O)/C(=C/c2ccc([N+](=O)[O-])cc2)C1)OCC`, the half-maximal inhibitory concentration (IC50) was 5.62 µM in assay [1], 0.9 µM in the assay with SK-OV-3 [2], 7.12 µM in the assay on A549 [3] and 0.71 µM in the assay on PC-3 [4].

Take `CCOP(=O)(CN1C/C(=C\c2ccc(N(C)C)cc2)C(=O)/C(=C/c2ccc(N(C)C)cc2)C1)OCC`: the inhibition at 50 µM (in assay [5]; with SK-OV-3 [6]; in the assay on A549 [8]) was under 50% each time. In the assay with PC-3 [4], half-maximal inhibition (IC50) was put at 30 µM.

Take `CCOP(=O)(CN1C/C(=C\c2ccc(F)cc2)C(=O)/C(=C/c2ccc(F)cc2)C1)OCC`: the IC50 in assay [1] was 10.2 µM; in the assay with SK-OV-3 [2], 2.1 µM; in the assay with A549 [3], 8.05 µM; in the assay with PC-3 [4], 3 µM.

Take `CCOP(=O)(CN1C/C(=C\c2ccc([N+](=O)[O-])cc2)C(=O)/C(=C/c2ccc([N+](=O)[O-])cc2)C1)OCC`: the IC50 in assay [1] amounted to 5.03 µM; in the assay on SK-OV-3 [2], 1.52 µM; in the assay on A549 [3], 1 µM; in the assay with PC-3 [4], 1.4 µM.

`CCOP(=O)(CCCN1C/C(=C\c2ccc(F)cc2)C(=O)/C(=C/c2ccc(F)cc2)C1)OCC`: the IC50 in assay [1] came to 8.5 µM; with SK-OV-3 [2], 2.8 µM; with A549 [3], 9.07 µM; in the assay with PC-3 [4], 1.82 µM.

On to `CCOP(=O)(CCN1C/C(=C\c2ccc(F)cc2)C(=O)/C(=C/c2ccc(F)cc2)C1)OCC`, for which the 50% inhibitory concentration (IC50) in assay [1] is 10 µM; in the assay with SK-OV-3 [2], 1.64 µM; in the assay on A549 [3], 1.02 µM; in the assay with PC-3 [4], 4.01 µM.

In the case of `CCOP(=O)(CCCCN1C/C(=C\c2ccc([N+](=O)[O-])cc2)C(=O)/C(=C/c2ccc([N+](=O)[O-])cc2)C1)OCC`, the IC50 in assay [1] was 1.01 µM; in the assay with SK-OV-3 [2] it was 4.1 µM; with A549 [3], 3 µM; with PC-3 [4], 1.2 µM.

Consider `N[C@@H](Cc1ccc(N(CCCl)CCCl)cc1)C(=O)O` [MELPHALAN], for which the IC50 worked out at 20 µM in assay [1], 60 µM with SK-OV-3 [2], 50 µM in the assay with A549 [3] and 70 µM in the assay on PC-3 [4].
